Results on 17 compounds are retold here after ChEMBL document CHEMBL1150584, “Antifungal stilbenoids from Stemona collinsae” (J Nat Prod, 2002).

For assay [1], the system named is Cladosporium herbarum. Put plainly: Inhibition of germ tube formation in Cladosporium herbarum VIAM MA1511 after 16 hrs by microdilution technique. The format is functional, organism-based. In a few lines:
(§1)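 Stock (2 mg in 250 µL acetone plus 4.75 mL 4% malt extract, emulsified with 0.2% Tween 80) serially 2-fold microdiluted in 4% malt extract broth. Conidia were added at 10⁴ CFU/mL, then incubated 16 h at room temperature and stopped with lactophenol blue. Mycelial size was taken as pixel counts from images of 10 germinated conidia per well. Probit-log estimates covered 200–0.1 µg/mL. Controls were vehicle stock and benomyl.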
A general note: In broth dilution the organism is exposed to a series of concentrations in liquid medium.

Assay [2] concerns Cladosporium herbarum. Put plainly: Inhibition of germ tube formation in Cladosporium herbarum VIAM MA1511 at 0.4 to 200 ug/ml after 16 hrs by microdilution technique. The format is functional. In a few lines:
(§2)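 Germ tube inhibition by 2-fold serial microdilution in 4% malt extract broth. Compound stock of 2 mg in 250 µL acetone plus 4.75 mL malt extract with 0.2% Tween 80; negative control was stock without compound. Spores added at 10⁴ CFU/mL, incubated 16 h at room temperature, stopped with lactophenol blue. Mycelial size taken as pixel counts from images of 10 germinated conidia per well. Probit-log estimates over 200–0.1 µg/mL; MIC = lowest concentration with no germination.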

The test system of assay [3] is Botrytis cinerea. The assay is described as follows: Inhibition of germ tube formation in Botrytis cinerea VIAM MA2725 at 0.4 to 200 ug/ml after 16 hrs by microdilution technique. The assay is classed as functional. In a few lines: as §2
In assay [4] the test system is Alternaria citri. Put plainly: Inhibition of germ tube formation in Alternaria citri VIAM MA1627 after 16 hrs by microdilution technique. The format is functional, organism-based. In a few lines: as §1
In assay [5] the test system is Pyricularia grisea. Put plainly: Inhibition of germ tube formation in Pyricularia grisea VIAM MA1628 after 16 hrs by microdilution technique. The format is functional, organism-based. In short, it runs like this: as §2
Assay [6] has as its system Botrytis cinerea. The assay is described as follows: Inhibition of germ tube formation in Botrytis cinerea VIAM MA2725 after 16 hrs by microdilution technique. The format is functional, organism-based. In short, it runs like this:
as §1

The test system of assay [7] is Fusarium avenaceum. Put plainly: Inhibition of germ tube formation in Fusarium avenaceum VIAM MA1512 after 16 hrs by microdilution technique. The assay is classed as functional, organism-based. In short, it runs like this: as §1
The test system of assay [8] is Cladosporium herbarum. Put plainly: Growth inhibition of Cladosporium herbarum VIAM MA1511 at 10 ug by bioautography test. The assay is classed as functional, organism-based.
Assay [9] deals with Fusarium avenaceum. Put plainly: Inhibition of germ tube formation in Fusarium avenaceum VIAM MA1512 at 1.6 to 200 ug/ml after 16 hrs by microdilution technique. The assay is classed as functional. In a few lines: as §1
For assay [10], the system named is Botrytis cinerea. Put plainly: Inhibition of germ tube formation in Botrytis cinerea VIAM MA2725 at 1.6 to 200 ug/ml after 16 hrs by microdilution technique. The format is functional. In a few lines: as §1

In brackets after ≈: the same amount, converted by molar mass. Activity calls are given as the source filed them. The rule behind the calls is not given here.

Take `CCCCNC(=O)n1c(NC(=O)OC)nc2ccccc21` [BENOMYL]: the MIC – broadly, the least concentration at which growth counts as inhibited – in assay [1] is above 200 µg/mL; in [4], above 200 µg/mL; in [5], 200 µg/mL (≈ 689 µM); in assay [6] it was above 200 µg/mL; in [7], 100 µg/mL (≈ 344 µM). For the same compound, the “inhibition (INH)” value in assay [2] and in assay [3] was 85% in each case. Also, the EC50 (usually the midpoint of the concentration-response curve) was above 200 µg/mL in assay [4] and 0.02 µg/mL (≈ 0.0689 µM) in assay [7]. Further, the EC90 (commonly the concentration needed for an effect of 90%) in assay [4] is above 200 µg/mL; in assay [5] it was 84 µg/mL (≈ 289 µM); in [7], above 200 µg/mL.
Take `Oc1cc(O)cc(/C=C/c2ccccc2)c1`: in assay [8], the result was Active.
As to `COc1cc(-c2cc3c(O)c(C)ccc3o2)c(C)c(O)c1C` [STEMOFURAN G], the EC50 in assay [1] was above 200 µg/mL; in assay [4], 14 µg/mL (≈ 46.9 µM). The EC90 in assay [1] and in assay [4] was above 200 µg/mL throughout. Further, the MIC in assay [1], in assay [4], in [6] and in assay [7] was above 200 µg/mL throughout. Further, the “inhibition (INH)” value in assay [9] and in [10] was 30% in each case.
As to `COc1cc(O)c(C)c(-c2cc3c(O)cccc3o2)c1`, the result in [8] was Active.
Turning to `COc1cc(O)cc(CCc2cccc(O)c2OC)c1`, the result in assay [8] was Active.
Take `Cc1c(O)cc(CCc2ccccc2)cc1O` [STILBOSTEMIN B]: the EC50 in assay [1] was found to be 15 µg/mL (≈ 65.7 µM); in assay [4], 5 µg/mL (≈ 21.9 µM); in assay [5] it was 3 µg/mL (≈ 13.1 µM); in [6] it was 10 µg/mL (≈ 43.8 µM); in [7], 16 µg/mL (≈ 70.1 µM). The concentration for an effect of 90% (EC90) in [1] is above 200 µg/mL; in assay [4], above 200 µg/mL; in assay [5] it was 371 µg/mL (≈ 1630 µM); in [6], above 200 µg/mL; in assay [7] it was above 200 µg/mL. Further, the MIC is above 200 µg/mL in [1]; 200 µg/mL (≈ 876 µM) in assay [4]; 100 µg/mL (≈ 438 µM) in assay [5]; above 200 µg/mL in assay [6]; above 200 µg/mL in assay [7]. Besides, the outcome in [8] was Active.
Consider `COc1ccccc1CCc1cc(O)c(C)c(O)c1` [STILBOSTEMIN D], for which the EC50 in [1] is 17 µg/mL (≈ 65.8 µM); in [4], 19 µg/mL (≈ 73.6 µM); in assay [5] it was 3 µg/mL (≈ 11.6 µM); in assay [6] it was 11 µg/mL (≈ 42.6 µM); in [7], 57 µg/mL (≈ 221 µM). The EC90 in [1] was above 200 µg/mL; in [4], above 200 µg/mL; in assay [5], 152 µg/mL (≈ 588 µM); in [6] it was above 200 µg/mL; in [7] it was above 200 µg/mL. In addition, the MIC in assay [1] is above 200 µg/mL; in [4], above 200 µg/mL; in assay [5], 100 µg/mL (≈ 387 µM); in [6], above 200 µg/mL; in assay [7], above 200 µg/mL. For the same compound, the result in [8] was Active.
For the compound `COc1c(C)c(O)c(C)c(-c2cc3c(O)cccc3o2)c1C` [STEMOFURAN F], the values for the EC50 in [1] and in assay [4] were 79 µg/mL (≈ 265 µM) and 10 µg/mL (≈ 33.5 µM), respectively. Besides, the EC90 in [1] and in assay [4] was above 200 µg/mL in each case. The MIC in assay [1], in assay [4], in assay [6] and in assay [7] was above 200 µg/mL in each case. The result in [8] was Active. In addition, the “inhibition (INH)” value in [9] and in assay [10] was 30% each time.
`Cc1c(O)cc(CCc2ccccc2O)cc1O`: the outcome in assay [8] was Active.
As to `Oc1cc(O)cc(-c2cc3ccccc3o2)c1`, the result in [8] was Active.
With `COc1ccccc1CCc1cc(O)cc(O)c1` [STILBOSTEMIN A], the EC50 in assay [1] was above 200 µg/mL; in assay [4] it was 70 µg/mL (≈ 287 µM); in [5], 46 µg/mL (≈ 188 µM); in assay [7], above 200 µg/mL. For the same compound, the 90% effect concentration (EC90) in assay [1], in assay [4], in assay [5] and in [7] was above 200 µg/mL in each case. Also, the MIC in [1], in assay [4], in assay [5], in [6] and in assay [7] was above 200 µg/mL in each case. The result in assay [8] was Active. Further, the “inhibition (INH)” value in assay [10] is listed as 30%.
For `Cc1c(O)cc(-c2cc3ccccc3o2)cc1O` [STEMOFURAN C], the EC50 came out at 8 µg/mL (≈ 33.3 µM) in [1]; 7 µg/mL (≈ 29.1 µM) in [4]; 3.2 µg/mL (≈ 13.3 µM) in assay [5]; 29 µg/mL (≈ 121 µM) in [6]; 21 µg/mL (≈ 87.4 µM) in [7]. Further, the EC90 in assay [1] is above 200 µg/mL; in assay [4], 528 µg/mL (≈ 2200 µM); in [5], 30 µg/mL (≈ 125 µM); in assay [6], above 200 µg/mL; in assay [7] it was above 200 µg/mL. For the same compound, the MIC was above 200 µg/mL in assay [1]; above 200 µg/mL in assay [4]; 50 µg/mL (≈ 208 µM) in [5]; above 200 µg/mL in [6]; above 200 µg/mL in [7]. Also, in assay [8], the result was Active.
`COc1cc(O)c(C)c(CCc2cccc(O)c2OC)c1`: the outcome in [8] was Active.
As to `Cc1c(O)cc(/C=C/c2ccccc2)cc1O`, in [8], the result was Active.
`COc1cc(O)cc(-c2cc3c(O)cccc3o2)c1` [STEMOFURAN B]: the EC50 in [1] is 183 µg/mL (≈ 714 µM); in assay [4], 5 µg/mL (≈ 19.5 µM); in assay [5] it was 1.4 µg/mL (≈ 5.46 µM); in [6], 8 µg/mL (≈ 31.2 µM); in [7] it was 10 µg/mL (≈ 39 µM). For the same compound, the EC90 in assay [1] was above 200 µg/mL; in assay [4], 128 µg/mL (≈ 499 µM); in assay [5] it was 52 µg/mL (≈ 203 µM); in assay [6] it was above 200 µg/mL; in [7], above 200 µg/mL. In addition, the MIC is above 200 µg/mL in assay [1]; 200 µg/mL (≈ 780 µM) in [4]; 50 µg/mL (≈ 195 µM) in [5]; above 200 µg/mL in assay [6]; above 200 µg/mL in [7]. In addition, in assay [8], the outcome was Active.
On to `COc1cc(-c2cc3c(O)cccc3o2)c(C)c(OC)c1C` [STEMOFURAN J], for which the 50% effective concentration (EC50) in assay [1] was found to be 34 µg/mL (≈ 114 µM); in assay [4], 50 µg/mL (≈ 168 µM); in assay [5], 0.9 µg/mL (≈ 3.02 µM); in [6] it was 50 µg/mL (≈ 168 µM); in [7] it was 32 µg/mL (≈ 107 µM). Moreover, the EC90 in assay [1] was above 200 µg/mL; in assay [4], above 200 µg/mL; in assay [5], 8.5 µg/mL (≈ 28.5 µM); in assay [6], above 200 µg/mL; in assay [7] it was above 200 µg/mL. In addition, the minimal inhibitory concentration (MIC) in assay [1] is above 200 µg/mL; in [4], above 200 µg/mL; in assay [5], 25 µg/mL (≈ 83.8 µM); in assay [6] it was above 200 µg/mL; in assay [7], above 200 µg/mL.
In the case of `COc1cc(-c2cc3c(O)cccc3o2)c(C)c(O)c1C` [STEMOFURAN E], the EC50 stood at 0.8 µg/mL (≈ 2.81 µM) in [1], 5 µg/mL (≈ 17.6 µM) in assay [4], 26 µg/mL (≈ 91.4 µM) in assay [6] and 18 µg/mL (≈ 63.3 µM) in assay [7]. The EC90 in assay [1], in [4], in [6] and in assay [7] was above 200 µg/mL each time. For the same compound, the MIC in [1], in [4], in [6] and in assay [7] was above 200 µg/mL each time. The outcome in assay [8] was Active.
